# An excerpt weighted towards active compounds, which were near 2.5% of everything screened.
# NR2E3 ag-1 – human photoreceptor-specific nuclear receptor agonism; 360,000 compounds, 0.35% hits; CHO-S Gal4-NCOR/VP16-NR2E3 two-hybrid, luciferase; Q9Y5X4; inhibition of corepressor binding, % at 3.98 µM;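 active means inhibition above the mean of all tested compounds plus 3 SD, cut at about 70% in these data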;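 further: 0% = DMSO with NR2E3 transfected cells and 100% = cells lacking NR2E3 construct; higher means lower luciferase signal from less NR2E3 corepressor binding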
# Target sequence (Q9Y5X4 whole entry, looked up, the tested form may be a part): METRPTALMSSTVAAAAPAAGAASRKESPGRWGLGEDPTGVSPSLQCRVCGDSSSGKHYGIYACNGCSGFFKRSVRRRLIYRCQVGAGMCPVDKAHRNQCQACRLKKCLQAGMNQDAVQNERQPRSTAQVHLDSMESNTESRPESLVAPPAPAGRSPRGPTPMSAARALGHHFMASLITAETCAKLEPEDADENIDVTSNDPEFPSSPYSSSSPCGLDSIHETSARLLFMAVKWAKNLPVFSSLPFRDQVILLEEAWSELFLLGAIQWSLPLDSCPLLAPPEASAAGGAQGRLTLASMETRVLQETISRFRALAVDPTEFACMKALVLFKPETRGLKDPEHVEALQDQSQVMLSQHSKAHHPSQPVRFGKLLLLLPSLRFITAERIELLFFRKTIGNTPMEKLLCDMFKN
# NR2E3 ag-2 – agonists of human nuclear receptor NR2E3. Q9Y5X4. GST-NR2E3/biotin-RetCOR TR-FRET, 1536-well. inhibition of corepressor binding, % at 4.78 µM. 320,000 compounds, 0.12% hits. AID 2300;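 active means percent inhibition above the cutoff of mean plus 3 SD of all tested compounds, set per screening campaign, cut at about 20% in these data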;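 further: 0% = DMSO wells and 100% = biotin wells as full block of FRET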
#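 system = GST-tagged NR2E3 plus biotinylated RetCOR corepressor | input = 1.35 nM GST-NR2E3 | also added = 7 nM biotin-RetCOR | schedule = 5 h incubation at 4 °C | measured by = TR-FRET with europium anti-GST and streptavidin-D2, 340 nm excitation | read-out = percent loss of FRET ratio relative to control wells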
# proKLK7 act – proKLK7 (human) activation, primary screen. 370,000 compounds, 0.9% hits. P49862. purified proKLK7, EDANS-DABCYL substrate fluorescence; 100% is mature enzyme control, 0% vehicle. activation, % at 7 µM. AID 652039;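 active means activation above the mean of all tested compounds plus 3 SD, computed per campaign excluding outliers beyond control limits, cut at about 13% in these data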
# Target sequence (P49862 whole entry, looked up): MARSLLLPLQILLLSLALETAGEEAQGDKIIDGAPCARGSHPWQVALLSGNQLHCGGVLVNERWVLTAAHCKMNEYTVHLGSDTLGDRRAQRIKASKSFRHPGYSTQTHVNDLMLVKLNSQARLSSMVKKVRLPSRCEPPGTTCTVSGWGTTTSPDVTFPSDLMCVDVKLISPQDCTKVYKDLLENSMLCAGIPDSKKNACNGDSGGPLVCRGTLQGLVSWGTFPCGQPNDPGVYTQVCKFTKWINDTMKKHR
# GASC-1 inh – inhibitors of human GASC-1 (JMJD2C) demethylase; Q9H3R0; GST-JMJD2C(1-420) H3K9me3 demethylation, DELFIA europium; inhibition, % at 2.35 µM; 330,000 compounds, 0.069% hits; AID 2099;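 active means more than half of a compound's replicate wells show inhibition beyond 50%, single wells judged on their own value; inconclusive means some, but no more than half, of replicates pass 50% inhibition; inactive means no replicate passes 50% inhibition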;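 further: signal counts dimethyl H3K9 product captured on neutravidin plate; 0% = median of DMSO wells and 100% = 0.3 times that DMSO median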
# ADAM10 inh – inhibits human ADAM10; O14672; recombinant ADAM10, EDANS/DABCYL FRET peptide cleavage, 3 h; 370,000 compounds, 0.62% hits; inhibition, % at 7 µM;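 active means inhibition above a per-campaign cutoff equal to the mean of compounds falling between control-based bounds plus 3 SD, cut at about 20% in these data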;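 further: 0% = DMSO wells while the 100% control is not disclosed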
# ADAM17 inh – inhibitors of human ADAM17 | recombinant ADAM17, EDANS/DABCYL FRET peptide cleavage | inhibition, % at 6.95 µM | 370,000 compounds, 0.83% hits | P78536;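 active means inhibition above the mean of compounds lying between control limits plus 3 SD, set per campaign, cut at about 8.5% in these data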;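 further: 0% = DMSO-only wells as the low control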
# KLK7 act conf – proKLK7 activation, confirmation; shares compounds with proKLK7 act; purified proKLK7, EDANS-DABCYL substrate fluorescence; scaled: vehicle 0, mature enzyme 100; activation, % at 7 µM; 3,200 compounds, 68% hits;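 active means activation, as change over the incubation, above the mean of all tested compounds plus 3 SD, cut at about 13% in these data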
# EDANS interfere – counter-screen for kallikrein-7 activators: EDANS-DABCYL optical interference | shares compounds with proKLK7 act | EDANS-DABCYL substrate fluorescence interference, no enzyme, 4 h; solvent 0%, active enzyme control 100% | activation, % at 7 µM | 3,200 compounds, 80% hits;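 active means activation above the all-compound mean plus 3 SD, ignoring values outside control-based bounds, cut at about 4.8% in these data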;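 further: value is the 4 h activation minus the activation read at time zero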
# EDANS interf – EDANS fluorescence interference in dose response, no enzyme; shares compounds with proKLK7 act; EDANS-DABCYL peptide fluorescence interference; EC50, µM; 250 compounds, 20% hits; AID 720493;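 active means compounds that raise the fluorescence signal in this interference counterscreen, with EC50 at or below 10 µM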;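 further: intact quenched peptide substrate alone read at 355 nm excitation and 520 nm emission; signal is fluorescence gain from T0 to T4 after four hours at room temperature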
# * = called active by the depositor; i = inactive; ? = inconclusive; nt = no result shown.
SMILES,NR2E3 ag-1,NR2E3 ag-2,proKLK7 act,GASC-1 inh,ADAM10 inh,ADAM17 inh,KLK7 act conf,EDANS interfere,others
c1ccc2c(c1)CCN(C1=Nc3cccc4cccc1c34)C2,-120,nt,14*,nt,-83,-31,7,8.2*,
CC1CN(C(=O)c2cc3c(=O)n4ccccc4nc3s2)CC(C)O1 (stereo not drawn),2,2,26*,-17,i,i,42*,40*,
Cc1ccc(N2C=Nc3ccc(C)c4nc(C)cc2c34)cc1,-26,1,49*,5,-475,-147,-20,-21,
Nc1cccc(-c2c[nH]c3ncc(-c4cccnc4)cc23)c1,17,nt,nt,nt,nt,nt,nt,nt,
O=c1[nH]c2ccccc2nc1-c1cccs1,-55,-3,32*,2,i,i,32*,43*,
CCOC(=O)C1CCN(C(=O)Nc2ccc3nccnc3c2)CC1,-7,1,14*,19,i,-234,71*,71*,
c1ccc2c(c1)NC(c1ccncc1)n1c-2nc2ccccc21 (stereo not drawn),2,0,29*,1,i,i,0,3,
C=CCOC(=O)COc1ccc2c(C)c(CC)c(=O)oc2c1,-6,-2,27*,3,i,-203,11,13*,
CN1CCSc2ccc(C(=O)Nc3cc(F)ccc3F)cc21,-127,0,16*,-7,-240,-68,11,12*,
O=C(CN(c1ccc(Br)cc1)S(=O)(=O)c1ccc(Cl)c([N+](=O)[O-])c1)NCCc1ccccc1,-26,4,0,-25,1,1,nt,nt,
Cc1cccc(-[n+]2c(C)cc(C)c3c(=O)[nH]c(=O)[nH]c32)c1,-15,1,29*,3,i,i,42*,53*,
CCOC(=O)N1CCN(C(=O)COC(=O)c2ccccc2NCCO)CC1,-16,5,25*,-3,i,i,28*,38*,
COc1ccc(COC(=O)c2cc(S(=O)(=O)N3CCCCC3)ccc2N2CCOCC2)cc1,-17,-1,1,-19,0,0,nt,nt,
CC1(c2ccc(OC(F)F)cc2)NC(=O)N(CC(=O)Nc2ccc(OC(F)F)cc2)C1=O (stereo not drawn),-7,-1,1,6,8,3,nt,nt,
CC(C)=CCOc1ccc2ccc(=O)oc2c1,-68,0,4,12,i,-187,nt,nt,
Cc1ccc(NC(=O)N2CCc3ccccc3C2)c(C)c1,-35,-2,-1,-10,-4,-5,nt,nt,
COc1ccc(OC)c(CN2CCN(Cc3cc(=O)oc4cc(O)ccc34)CC2)c1,-11,9,59*,-7,i,i,76*,75*,
Cc1ccccc1C(=O)NC(=S)N(C)CCc1ccccn1,-25,1,0,-15,0,-2,nt,nt,
O=S1(=O)c2ccc(N3CCSCC3)cc2Oc2ccccc2CN1Cc1cn(Cc2cccc(F)c2)nn1,nt,nt,-1,nt,3,0,nt,nt,
Cc1nc(C(=O)NNC(=O)Nc2ccccc2)cs1,13,-1,16*,-38,-1,-4,-1,-1,
Cc1coc2c1c(C)cc1oc(=O)c(CC(=O)N[C@H](C(=O)O)C(C)C)c(C)c12,-15,0,23*,1,i,-264,29*,37*,
CS(=O)(=O)Oc1ccc2c(c1)O/C(=C\c1cccnc1)C2=O,-22,1,16*,0,-16,-10,15*,15*,
COc1ccc(NC(=O)CCCc2nc3ccccc3c(=O)[nH]2)cc1Cl,-40,nt,1,-7,2,-5,nt,nt,
Cc1c(C)c2c(OCC(=O)N[C@@H](Cc3ccccc3)C(=O)O)cc3c(c2oc1=O)CCC(C)(C)O3,10,2,56*,2,i,i,59*,58*,
COC(=O)c1nn(-c2ccc3c(c2)OCO3)cc1O,-112,1,13*,-10,-79,-28,4,4,
SMILES,NR2E3 ag-1,NR2E3 ag-2,proKLK7 act,GASC-1 inh,ADAM10 inh,ADAM17 inh,KLK7 act conf,EDANS interfere,others
COc1ccc(C(=O)OCCCN(C)C2CN(Cc3cn(Cc4ccc([N+](=O)[O-])cc4)nn3)S(=O)(=O)C2)cc1OC (stereo not drawn),nt,nt,0,nt,-9,-11,nt,nt,
CCCN1CCN(CCCNC(=O)c2cc3c(s2)-c2ccccc2OC3)CC1,-6,1,38*,2,i,i,71*,76*,
CC1=C(C#N)C(C)C2=C(CC(C)(C)CC2=O)N1 (stereo not drawn),-3,0,16*,9,i,-317,39*,40*,
O=c1oc2cc(O)ccc2cc1-c1ccccc1,-94,1,72*,2,i,i,66*,77*,
CCO[C@@H]1OC(C(=O)N2CCN(Cc3ccc4c(c3)OCO4)CC2)=C[C@H](c2ccc3c(c2)OCO3)[C@H]1CCCO,nt,-2,1,-5,8,3,nt,nt,
O=c1oc2c(CN3CCCCC3)c(O)ccc2c2c1CCCC2,-11,5,62*,0,i,i,66*,70*,
Clc1ccccc1Cn1nnc2c(N3CCCC3)ncnc21,-27,-1,1,-3,-4,-4,nt,nt,
CC[C@@H]1C(c2ccc(F)cc2)=NN(c2ccccc2)[C@H]1C(=O)N1CCOC1=O,-39,nt,81*,nt,-90,-23,64*,54*,EDANS interf=7.4*
CS(=O)(=O)N1CCN(C(=O)c2cc(-c3cccs3)nc3ccccc23)CC1,12,3,13*,2,i,-360,16*,23*,
CC(=O)c1ccc(-c2ccc(C(=O)NCC3CCCO3)o2)cc1 (stereo not drawn),-30,-1,29*,-2,i,i,43*,45*,
Cc1ccc(S(=O)(=O)N2CCCC2C(=O)N2CCN(c3ccccc3)CC2)cc1 (stereo not drawn),nt,nt,0,nt,2,2,nt,nt,
COc1ccc2nc(C)cc(SCC(=O)Nc3c(C)cccc3C)c2c1,-3,3,0,10,3,1,nt,nt,
C=CC[C@H](CC(=O)N[C@H](CO)Cc1ccccc1)C(=O)N[C@H](COC(=O)[C@@H](CC=C)Cc1ccc(F)cc1)Cc1c[nH]c2ccccc12,10,nt,nt,nt,nt,nt,nt,nt,

# Screening results (PubChem BioAssay)
